The text below walks through data of ChEMBL document CHEMBL2385063, “Identification of 2-(2-(1-naphthoyl)-8-fluoro-3,4-dihydro-1H-pyrido[4,3-b]indol-5(2H)-yl)acetic acid (setipiprant/ACT-129968), a potent, selective, and orally bioavailable chemoattractant receptor-homologous molecule expressed on Th2 cells (CRTH2) antagonist” (J Med Chem, 2013).

Data set [1] in a line: Protein binding in plasma (unknown origin). The class given is ADME, cell-free. The following applies: read-out: PPB.
Data set [2] concerns the target T1, Prostaglandin D2 receptor 2 (Mus musculus) (UniProt Q9Z2J6).
T1 sequence (whole entry): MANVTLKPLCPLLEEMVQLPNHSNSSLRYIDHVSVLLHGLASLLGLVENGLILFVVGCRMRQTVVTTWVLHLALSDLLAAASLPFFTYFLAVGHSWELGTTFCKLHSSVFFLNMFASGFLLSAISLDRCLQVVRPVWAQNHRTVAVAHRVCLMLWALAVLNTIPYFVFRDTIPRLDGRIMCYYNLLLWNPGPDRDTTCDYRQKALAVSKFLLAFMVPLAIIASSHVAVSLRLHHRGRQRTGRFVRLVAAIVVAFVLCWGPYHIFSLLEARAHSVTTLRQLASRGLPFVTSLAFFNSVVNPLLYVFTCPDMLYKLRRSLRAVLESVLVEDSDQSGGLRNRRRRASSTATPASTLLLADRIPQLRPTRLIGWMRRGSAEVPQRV
Nature of the data set: Antagonist activity at mouse CRTH2 receptor assessed as inhibition of calcium flux by cell-based FLIPR assay. The data set is classed as functional.

Data set [3] is filed under the species Homo sapiens. Nature of the data set: Selectivity factor, ratio of IC50 for recombinant human prostanoid DP1 receptor to IC50 for recombinant human CRTH2 receptor. Put shortly:
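hDP₁ IC₅₀ came from competitive [³H]PGD₂ binding on CHO cells stably overexpressing recombinant hDP₁. hCRTh2 IC₅₀ came from [³H]PGD₂ (2.5 nM) displacement on membranes of HEK-293 cells stably expressing hCRTh2, incubated 90 min at room temperature, filtered and counted. f_Sel = IC₅₀(hDP₁)/IC₅₀(hCRTh2).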

The target in data set [4] is T2, Prostaglandin D2 receptor 2 (Homo sapiens) (UniProt Q9Y5Y4).
T2 sequence (whole entry): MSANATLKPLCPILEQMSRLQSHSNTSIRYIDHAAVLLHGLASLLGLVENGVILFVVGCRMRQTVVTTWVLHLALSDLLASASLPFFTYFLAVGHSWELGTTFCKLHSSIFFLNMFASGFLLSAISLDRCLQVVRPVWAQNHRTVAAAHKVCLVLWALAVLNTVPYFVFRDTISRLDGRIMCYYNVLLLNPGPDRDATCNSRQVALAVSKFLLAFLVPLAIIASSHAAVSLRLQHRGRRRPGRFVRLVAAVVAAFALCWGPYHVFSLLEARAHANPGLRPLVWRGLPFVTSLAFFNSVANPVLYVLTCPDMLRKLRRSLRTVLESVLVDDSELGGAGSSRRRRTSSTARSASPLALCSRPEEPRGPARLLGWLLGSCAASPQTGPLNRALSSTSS
As to the kind of experiment: Selectivity factor, ratio of IC50 for recombinant human CRTH2 receptor in presence of human serum albumin to IC50 for recombinant human CRTH2 receptor in absence of human serum albumin. Put shortly:
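Competitive [³H]PGD₂ (2.5 nM) displacement on membranes from HEK-293 cells stably expressing hCRTh2. Buffer C was 50 mM Tris, pH 7.4, 100 mM NaCl, 1 mM EDTA and 0.1% BSA, run with or without 0.5% HSA. Membrane was 80 μg protein/well, incubated 90 min at room temperature, then filtered and counted by scintillation. Nonspecific binding was taken with 10 μM PGD₂. f_HSA = IC₅₀(HSA)/IC₅₀(buffer).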

The target in data set [5] is T3, Chemoattractant receptor-homologous molecule expressed on Th2 cells (Cavia porcellus) (UniProt Q56D28).
T3 sequence (whole entry): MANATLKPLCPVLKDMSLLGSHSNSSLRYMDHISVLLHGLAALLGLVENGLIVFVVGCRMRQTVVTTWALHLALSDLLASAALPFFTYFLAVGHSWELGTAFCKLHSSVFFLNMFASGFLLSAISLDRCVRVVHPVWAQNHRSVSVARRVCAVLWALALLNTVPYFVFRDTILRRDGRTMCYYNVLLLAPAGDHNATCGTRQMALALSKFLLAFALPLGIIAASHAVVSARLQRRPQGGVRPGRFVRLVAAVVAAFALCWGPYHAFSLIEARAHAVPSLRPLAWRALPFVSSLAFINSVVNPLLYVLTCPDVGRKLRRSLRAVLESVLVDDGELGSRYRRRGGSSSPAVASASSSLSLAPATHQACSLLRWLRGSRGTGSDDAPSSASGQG
As to the kind of experiment: Antagonist activity at guinea pig CRTH2 receptor assessed as inhibition of calcium flux by cell-based FLIPR assay. The data set is classed as functional.

The target of data set [6] is T4, G-protein coupled receptor (Canis lupus familiaris) (UniProt Q2A652).
T4 sequence (whole entry): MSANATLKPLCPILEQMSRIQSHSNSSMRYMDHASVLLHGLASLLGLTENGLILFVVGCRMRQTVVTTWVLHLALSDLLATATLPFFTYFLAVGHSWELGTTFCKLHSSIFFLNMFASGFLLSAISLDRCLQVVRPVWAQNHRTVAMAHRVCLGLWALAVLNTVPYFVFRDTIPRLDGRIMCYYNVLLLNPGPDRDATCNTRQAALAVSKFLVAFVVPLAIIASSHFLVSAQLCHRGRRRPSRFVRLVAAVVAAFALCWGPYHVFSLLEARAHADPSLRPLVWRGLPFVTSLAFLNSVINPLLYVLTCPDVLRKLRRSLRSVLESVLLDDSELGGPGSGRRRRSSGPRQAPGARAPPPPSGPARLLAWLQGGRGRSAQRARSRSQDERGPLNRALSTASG
As to the kind of experiment: Antagonist activity at dog CRTH2 receptor assessed as inhibition of calcium flux by cell-based FLIPR assay. The data set is classed as functional.

Data set [7] has as its target T5, Prostaglandin G/H synthase 1 (Ovis aries) (UniProt P05979).
T5 sequence (whole entry): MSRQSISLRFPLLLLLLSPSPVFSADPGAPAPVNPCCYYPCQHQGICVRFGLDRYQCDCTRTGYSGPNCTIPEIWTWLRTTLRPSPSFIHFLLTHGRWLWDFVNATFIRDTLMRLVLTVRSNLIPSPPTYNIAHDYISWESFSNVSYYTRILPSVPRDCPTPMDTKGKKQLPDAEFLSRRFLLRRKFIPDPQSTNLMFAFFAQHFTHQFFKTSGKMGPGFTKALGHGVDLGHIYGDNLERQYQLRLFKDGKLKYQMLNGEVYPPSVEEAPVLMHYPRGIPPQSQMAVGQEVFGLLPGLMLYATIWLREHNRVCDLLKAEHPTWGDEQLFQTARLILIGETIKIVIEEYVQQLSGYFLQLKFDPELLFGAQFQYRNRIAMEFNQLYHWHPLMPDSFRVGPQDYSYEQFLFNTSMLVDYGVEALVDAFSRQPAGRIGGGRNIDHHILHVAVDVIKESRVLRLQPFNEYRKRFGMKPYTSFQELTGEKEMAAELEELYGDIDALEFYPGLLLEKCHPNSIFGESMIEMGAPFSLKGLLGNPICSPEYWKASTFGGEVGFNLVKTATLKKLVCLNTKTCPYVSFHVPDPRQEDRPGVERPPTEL
As to the kind of experiment: […] at ovine COX-1 at 10 uM relative to control. Also on record: scale not given: the % may be the effect or the level left. Put shortly: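 Ovine COX-1 activity measured with a commercial kit, following the manufacturer's protocol. Compounds were tested in duplicate at 10 μM final concentration. Activity is expressed as inhibition relative to control.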

Active and inactive are the calls of the source. The rule behind the calls is not given here.

`O=C(O)Cn1c2c(c3cc(C(F)(F)F)ccc31)CN(C(=O)c1cccc3ccccc13)CC2`: the fraction unbound in data set [1] is below 0.03. In addition, the inhibition result in data set [2], in data set [5] and in data set [6] was “Active” in each case. In addition, the Ratio IC50 in data set [3] worked out at 200; in data set [4] it was 6. The compound also had an Activity in data set [7] below 30%.

In the case of `O=C(O)Cn1c2c(c3ccccc31)CN(C(=O)c1ccccc1)CC2`, the fraction unbound in data set [1] was below 0.03. The inhibition entry in data set [2], in data set [5] and in data set [6] was “Active” in each case. For the same compound, the Ratio IC50 in data set [3] is above 580; in data set [4] it was 1. In data set [7], this compound came in with an Activity below 30%.

In the case of `O=C(O)Cn1c2c(c3cc(F)ccc31)CN(C(=O)Cc1cccc3ccccc13)CC2`, in data set [1], the fraction unbound was below 0.03. For the same compound, the inhibition entry in data set [2], in data set [5] and in data set [6] was “Active” throughout. Further, the Ratio IC50 in data set [3] is above 2500; in data set [4], 45. In addition, the Activity in data set [7] is below 30%.

With `O=C(O)Cn1c2c(c3cc(F)ccc31)CN(C(=O)CCc1cccc3ccccc13)CC2`, in data set [1], the fraction unbound was below 0.03. For the same compound, the inhibition entry in data set [2], in data set [5] and in data set [6] was “Active” each time. In addition, the values for the Ratio IC50 in data set [3] and in data set [4] were above 1000 and 3, respectively. Moreover, the Activity in data set [7] is below 30%.
